According to ChEMBL document CHEMBL4118273, “Design, Synthesis, and Biological Evaluation of Pyrimido[4,5- d]pyrimidine-2,4(1 H,3 H)-diones as Potent and Selective Epidermal Growth Factor Receptor (EGFR) Inhibitors against L858R/T790M Resistance Mutation” (J Med Chem, 2018):
Values after ≈ are worked out from the molar mass of the structure shown.

How the values were obtained:
[1] = Cmax in ICR mouse at 10 mg/kg, po by LC-MS/MS analysis; format: ADME, organism-based; design: dose 10 mg/kg, route oral; details: in vivo
[2] = Half life in human liver microsomes at 0.1 uM after 60 mins in presence of NADPH by LC-MS/MS analysis; format: ADME, microsome
Outline: (§1)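 Human or mouse liver microsomes (0.33 mg/mL protein) in 0.1 M Tris/HCl pH 7.4 with 5 mM MgCl2, 1 mM NADPH, 0.01% DMSO and 0.005% BSA; test compound at 0.1 µM final, 37 °C for 60 min. Aliquots at 0, 7, 17, 30 and 60 min quenched by methanol precipitation, centrifuged and analysed by LC-MS/MS.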

[3] = Apparent permeability from apical to basolateral side in MDCK2 cells at 2 uM after 2.5 hrs by LC-MS/MS method; format: ADME, cell-based, Canis lupus familiaris, MDCK-II; details: dog, MDCK
[4] = Oral bioavailability in ICR mouse at 10 mg/kg by LC-MS/MS analysis; format: ADME, organism-based; details: in vivo
[5] = AUC (0 to t) in ICR mouse at 10 mg/kg, po by LC-MS/MS analysis; format: ADME, organism-based; details: in vivo
[6] = Half life in mouse liver microsomes at 0.1 uM after 60 mins in presence of NADPH by LC-MS/MS analysis; format: ADME, microsome; outline: as §1
[7] = Efflux ratio of apparent permeability from apical to basolateral side in MDCK2 cells at 2 uM after 2.5 hrs by LC-MS/MS method; format: ADME, cell-based, Canis lupus familiaris, MDCK-II; details: dog, MDCK
[8] = Tmax in ICR mouse at 10 mg/kg, po by LC-MS/MS analysis; format: ADME, organism-based; details: in vivo
Homo sapiens = organism: Homo sapiens; test: Selectivity ratio of IC50 for recombinant human GST-tagged EGFR (668 to 1210 residues) expressed in baculovirus expression system to IC50 for recombinant human GST-tagged EGFR L858R/T790M double mutant expressed in baculovirus expression system
Outline: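 ELISA-based EGFR tyrosine kinase assay run on wild-type and L858R/T790M enzymes. IC50 values come from at least three independent determinations, reported as means ± SD. Selectivity is the wild-type IC50 divided by the L858R/T790M IC50.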

[9] = target: Epidermal growth factor receptor (Homo sapiens, UniProt P00533); test: Inhibition of wild type EGFR in EGF-stimulated human A431 cells assessed as reduction in Akt phosphorylation at Ser-473 residue up to 1000 nM by Western blot method
Outline: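 A431 cells lysed in Tris-HCl pH 6.8 buffer with DTT, SDS and glycerol; equal protein amounts resolved on 8% SDS-PAGE, transferred to nitrocellulose and probed for p-EGFR (Y1068), total EGFR, p-AKT (Ser473), total AKT and GAPDH.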

[10] = Aqueous solubility in pH 7.4 PBS buffer by UV-Visible spectrophotometric method; format: physicochemical
Outline: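 Solubility determined in 0.1 M PBS, pH 7.4, by UV-visible spectrophotometry.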

Mus musculus [11] = test: Toxicity in Balb/c mouse xenografted with human NCI-H1975 cells assessed as body weight loss at 50 mg/kg/day, po once daily for 14 days measured every 2 to 3 days during compound dosing; format: organism-based; details: in vivo
Outline: (§2)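 A431 or H1975 cells were grown in RPMI-1640 with 10% FBS, and about 2 × 10^6 cells were implanted subcutaneously in the right flank of 4–6-week-old BALB/c mice. At 200–400 mm³, mice were randomized to vehicle or treated groups (n = 6). Dosing was oral, once daily, for 14 days. Body weights were recorded every 2–3 days.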

A-431 = test: Cytotoxicity against human A431 cells harboring wild type EGFR assessed as reduction in cell viability after 72 hrs by SRB assay; format: cell-based; details: A-431, 72 h
Outline: (§3)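 Cell growth inhibition measured by sulforhodamine B colorimetric assay in H1975 (EGFR L858R/T790M) and A431 (overexpressed wild-type EGFR) cells; IC50 values are means ± SD of at least three independent determinations. Selectivity is taken as the A431:H1975 IC50 ratio.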

[12] = Cmax in ICR mouse at 1 mg/kg, iv by LC-MS/MS analysis; format: ADME, organism-based; design: dose 1 mg/kg, route intravenous; details: in vivo
[13] = Apparent volume of distribution in ICR mouse at 1 mg/kg, iv by LC-MS/MS analysis; format: ADME, organism-based; details: in vivo, read-out: Vz
[14] = Half life in ICR mouse at 10 mg/kg, po by LC-MS/MS analysis; format: ADME, organism-based; details: in vivo
NCI-H1975 [15] = test: Antiproliferative activity against human NCI-H1975 cells harboring EGFR L858R/T790M double mutant after 72 hrs by SRB assay; format: functional, cell-based; details: NCI-H1975, 72 h; outline: as §3
Cytochrome P450 3A4 = Cytochrome P450 3A4 (Homo sapiens, UniProt P08684); test: Inhibition of human CYP3A4 (unknown origin); format: ADME
Cytochrome P450 1A2 = target: T1, Cytochrome P450 1A2 (Homo sapiens, UniProt P05177); test: Inhibition of human CYP1A2 (unknown origin); format: ADME
T1 sequence (P05177 whole entry): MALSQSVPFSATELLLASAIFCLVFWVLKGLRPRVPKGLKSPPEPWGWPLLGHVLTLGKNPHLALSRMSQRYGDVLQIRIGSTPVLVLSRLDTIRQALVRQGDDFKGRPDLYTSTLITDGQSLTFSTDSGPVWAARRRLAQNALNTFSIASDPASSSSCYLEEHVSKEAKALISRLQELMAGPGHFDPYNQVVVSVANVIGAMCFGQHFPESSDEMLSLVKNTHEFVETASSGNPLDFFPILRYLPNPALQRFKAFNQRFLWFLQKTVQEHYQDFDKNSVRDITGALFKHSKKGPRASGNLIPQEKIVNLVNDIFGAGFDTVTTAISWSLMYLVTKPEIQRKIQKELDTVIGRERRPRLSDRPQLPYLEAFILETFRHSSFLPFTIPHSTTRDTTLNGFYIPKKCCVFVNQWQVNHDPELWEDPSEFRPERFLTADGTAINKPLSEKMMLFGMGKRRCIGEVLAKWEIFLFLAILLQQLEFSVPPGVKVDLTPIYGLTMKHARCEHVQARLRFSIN

[16] = Tmax in ICR mouse at 1 mg/kg, iv by LC-MS/MS analysis; format: ADME, organism-based; details: in vivo
Mus musculus [17] = test: Toxicity in Balb/c mouse xenografted with human A431 cells assessed as body weight loss at 50 mg/kg/day, po once daily for 14 days measured every 2 to 3 days during compound dosing; format: organism-based; details: in vivo; outline: as §2
NCI-H1975 [18] = test: Antitumor activity against human NCI-H1975 cells xenografted in Balb/c mouse assessed as tumor growth inhibition at 50 mg/kg/day, po once daily for 14 days measured every 2 to 3 days during compound dosing relative to control; format: functional; details: read-out: TGI
Outline: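 BALB/c mice, 4–6 weeks old, implanted subcutaneously in the right flank with about 2 × 10^6 H1975 or A431 cells grown in RPMI-1640 with 10% FBS. At 200–400 mm3 tumors, mice were randomized (six/group) and dosed orally once daily with vehicle or inhibitor for 14 days. Caliper volumes, V = L×W²/2, were taken every 2–3 days; means ± SEM, Student's t test vs vehicle.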

Cytochrome P450 2C9 = Cytochrome P450 2C9 (Homo sapiens, UniProt P11712); test: Inhibition of human CYP2C9 (unknown origin); format: ADME
Sequence of Cytochrome P450 2C9 (P11712 whole entry): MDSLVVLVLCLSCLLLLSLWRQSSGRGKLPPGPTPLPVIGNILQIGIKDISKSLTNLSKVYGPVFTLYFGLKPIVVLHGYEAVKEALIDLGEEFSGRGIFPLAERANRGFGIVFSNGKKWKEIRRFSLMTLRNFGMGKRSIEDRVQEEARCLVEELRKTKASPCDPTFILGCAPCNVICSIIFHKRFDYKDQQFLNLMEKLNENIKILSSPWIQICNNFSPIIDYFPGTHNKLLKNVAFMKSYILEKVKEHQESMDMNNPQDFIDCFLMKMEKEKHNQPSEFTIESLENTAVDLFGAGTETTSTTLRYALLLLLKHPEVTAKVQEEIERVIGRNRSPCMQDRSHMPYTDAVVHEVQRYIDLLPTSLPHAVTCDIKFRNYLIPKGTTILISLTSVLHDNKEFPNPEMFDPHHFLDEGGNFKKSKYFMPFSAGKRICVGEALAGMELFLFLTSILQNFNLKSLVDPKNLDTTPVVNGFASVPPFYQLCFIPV

Sequence of Epidermal growth factor receptor (P00533 whole entry): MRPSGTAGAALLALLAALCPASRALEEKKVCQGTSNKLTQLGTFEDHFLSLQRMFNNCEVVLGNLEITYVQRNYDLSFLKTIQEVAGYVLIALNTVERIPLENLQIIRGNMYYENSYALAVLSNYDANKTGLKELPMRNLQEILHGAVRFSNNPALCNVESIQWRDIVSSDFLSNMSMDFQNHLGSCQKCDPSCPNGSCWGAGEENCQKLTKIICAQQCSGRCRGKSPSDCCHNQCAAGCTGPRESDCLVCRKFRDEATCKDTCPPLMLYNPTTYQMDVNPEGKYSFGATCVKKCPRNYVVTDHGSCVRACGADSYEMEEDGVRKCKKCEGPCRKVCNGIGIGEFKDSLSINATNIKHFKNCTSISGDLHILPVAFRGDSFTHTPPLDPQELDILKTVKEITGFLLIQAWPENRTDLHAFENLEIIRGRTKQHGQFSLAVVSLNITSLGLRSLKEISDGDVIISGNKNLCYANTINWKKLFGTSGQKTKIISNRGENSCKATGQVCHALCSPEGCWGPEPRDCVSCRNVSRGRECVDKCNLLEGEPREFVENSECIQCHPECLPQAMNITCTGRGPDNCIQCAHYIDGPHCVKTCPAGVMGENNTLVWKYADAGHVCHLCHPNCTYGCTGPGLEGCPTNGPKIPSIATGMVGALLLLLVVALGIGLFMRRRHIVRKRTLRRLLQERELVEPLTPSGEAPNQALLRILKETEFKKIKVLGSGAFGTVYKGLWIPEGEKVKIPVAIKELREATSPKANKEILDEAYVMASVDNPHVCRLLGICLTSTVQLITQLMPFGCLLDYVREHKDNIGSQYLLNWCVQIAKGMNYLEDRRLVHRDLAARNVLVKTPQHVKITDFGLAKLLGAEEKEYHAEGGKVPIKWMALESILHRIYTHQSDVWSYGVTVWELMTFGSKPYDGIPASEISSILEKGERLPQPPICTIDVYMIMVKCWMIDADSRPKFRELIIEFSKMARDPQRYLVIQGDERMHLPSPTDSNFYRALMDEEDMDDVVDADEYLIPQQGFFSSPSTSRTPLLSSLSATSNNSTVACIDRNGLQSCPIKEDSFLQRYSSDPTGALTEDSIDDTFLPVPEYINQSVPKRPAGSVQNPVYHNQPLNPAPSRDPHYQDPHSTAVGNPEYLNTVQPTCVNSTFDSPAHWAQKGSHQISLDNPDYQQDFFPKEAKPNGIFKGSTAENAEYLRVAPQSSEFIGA
Sequence of Cytochrome P450 3A4 (P08684 whole entry): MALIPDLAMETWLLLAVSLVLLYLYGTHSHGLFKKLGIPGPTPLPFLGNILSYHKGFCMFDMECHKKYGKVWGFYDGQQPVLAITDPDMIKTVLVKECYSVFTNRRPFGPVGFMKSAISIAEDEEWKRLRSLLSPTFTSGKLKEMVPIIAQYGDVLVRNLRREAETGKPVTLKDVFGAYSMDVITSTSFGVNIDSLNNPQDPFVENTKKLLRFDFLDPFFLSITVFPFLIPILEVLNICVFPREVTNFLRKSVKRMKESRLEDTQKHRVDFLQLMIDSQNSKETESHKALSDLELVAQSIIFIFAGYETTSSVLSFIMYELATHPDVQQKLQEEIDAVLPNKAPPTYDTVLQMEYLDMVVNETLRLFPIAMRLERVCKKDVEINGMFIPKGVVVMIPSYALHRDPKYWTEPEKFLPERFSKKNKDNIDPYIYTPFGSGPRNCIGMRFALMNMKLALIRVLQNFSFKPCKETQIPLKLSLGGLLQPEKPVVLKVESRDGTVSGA

`C=CC(=O)Nc1cccc(-n2c(=O)n(C(C)C)c(=O)c3cnc(Nc4ccc(N5CCN(C)CC5)cc4OC)nc32)c1` showed a Cmax [1] of 271 ng/mL, a half-life at 0.1 µM [2] of 1.42 h and a Papp A→B at 2.5 h, 2 µM [3] of 1.5 ×10⁻⁶ cm/s. For the same molecule, the bioavailability [4] was 35%, the AUC(0-t) [5] was 650 ng·h/mL and the half-life at 0.1 µM [6] was 0.768 h. It also gave an efflux ratio at 2.5 h, 2 µM [7] of 9.1, a Tmax [8] of 2 h and a Ratio IC50 (Homo sapiens) of 263. For the same molecule, the “inhibition (INH)” value [9] was “Not Active”, the solubility [10] was 262 µg/mL (≈ 459 µM) and the Activity (Mus musculus [11]) was “Non-Toxic”. It also gave an IC50 (A-431) of 1.56 µM, a Cmax [12] of 311 ng/mL and a Vd [13] of 4.53 L/kg. It also gave a half-life [14] of 1.1 h, an IC50 (NCI-H1975 [15]) of 0.044 µM and an IC50 (Cytochrome P450 3A4) of 23.9 µM. The IC50 (Cytochrome P450 1A2) was over 50 µM, the Tmax [16] was 6 min and the Activity (Mus musculus [17]) was “Non-Toxic”. For the same molecule, the inhibition in vivo at 50 mg/kg/day (NCI-H1975 [18]) was 73% and the IC50 (Cytochrome P450 2C9) was over 50 µM.
